≈ marks a conversion by molar mass, not a printed value.
What was measured:
Candida albicans [1] = test: Antimicrobial activity against Candida albicans ATCC 24433 by broth microdilution method; type: functional
Method in brief: (§1)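 MICs were determined by NCCLS-guideline broth microdilution in RPMI1640 medium at 35 °C against Candida strains.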

Candida albicans [2] = test: Antimicrobial activity against Candida albicans SANK 51486 by broth microdilution method; type: functional; method in brief: as §1
Candida albicans [3] = test: Antimicrobial activity against Candida albicans TIMM 3164 by broth microdilution method; type: functional; method in brief: as §1
Candida albicans [4] = test: Antimicrobial activity against Candida albicans ATCC 64550 by broth microdilution method; type: functional; method in brief: as §1
Candida parapsilosis = test: Antimicrobial activity against Candida parapsilosis ATCC 90018 by broth microdilution method; type: functional; conditions: Lodderomyces parapsilosis; method in brief: as §1
Nakaseomyces glabratus = test: Antimicrobial activity against Candida glabrata ATCC 90030 by broth microdilution method; type: functional; method in brief: as §1
Pichia kudriavzevii = test: Antimicrobial activity against Candida krusei ATCC 6258 by broth microdilution method; type: functional; method in brief: as §1
Candida tropicalis = test: Antimicrobial activity against Candida tropicalis ATCC 750 by broth microdilution method; type: functional; method in brief: as §1
Cryptococcus neoformans = test: Antimicrobial activity against Cryptococcus neoformans TIMM 1855 by broth microdilution method; type: functional
Method in brief: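 NCCLS broth microdilution MIC determination at 35 °C for Cryptococcus neoformans.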

Aspergillus fumigatus [5] = test: Antimicrobial activity against Aspergillus fumigatus SANK 10569 by broth microdilution method; type: functional
Method in brief: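 Broth microdilution following NCCLS guidelines. Aspergillus strains incubated at 30 °C in RPMI1640 medium. The MIC was read as the endpoint.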

Aspergillus flavus = test: Antimicrobial activity against Aspergillus flavus SANK 18497 by broth microdilution method
Aspergillus fumigatus [6] = test: Antimicrobial activity against Aspergillus fumigatus ATCC 26430 by broth microdilution method
Candida albicans [7] = test: Antimicrobial activity against Candida albicans 427 infected ddY mouse assessed as survival rate at 20 mg/kg, po administered after 1 hr, 4 hrs, 24 hrs of infection; type: functional
Method in brief: (§2)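 ddY mice (n = 10) infected systemically by intravenous injection of C. albicans 427, 5.5 × 10⁶ CFU/mouse. Treatment 20 mg/kg/administration, given 1, 4 and 24 h after infection, orally or ip as per line. Survival recorded 21 days after administration.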

Candida albicans [8] = test: Antimicrobial activity against Candida albicans 427 infected ddY mouse assessed as survival at 20 mg/kg, po administered after 1 hr, 4 hrs, 24 hrs of infection; type: functional; method in brief: as §2
Candida albicans [9] = test: Antimicrobial activity against Candida albicans 427 infected ddY mouse assessed as survival at 20 mg/kg, ip administered after 1 hr, 4 hrs, 24 hrs of infection; type: functional; conditions: route intraperitoneal; method in brief: as §2
Mus musculus = test: Toxicity in ddY mouse at 500 mg/kg, po once daily for 4 days; conditions: in vivo, 96 h

For C[C@@H](S[C@H]1CO[C@H](/C=C/C=C/C=C/c2ccc(C(F)(F)F)cc2)OC1)[C@](O)(Cn1cncn1)c1ccc(F)cc1F.O=C(O)C(=O)O, the MIC (Candida albicans [1]) was 0.25 µg/mL, the MIC (Candida albicans [2]) was 0.031 µg/mL and the MIC (Candida albicans [3]) was 1 µg/mL. The MIC (Candida albicans [4]) was > 4 µg/mL, the MIC (Candida parapsilosis) was 0.25 µg/mL and the MIC (Nakaseomyces glabratus) was > 4 µg/mL. It also gave an MIC (Pichia kudriavzevii) of 1 µg/mL, an MIC (Candida tropicalis) of 2 µg/mL and an MIC (Cryptococcus neoformans) of 0.5 µg/mL. For the same molecule, the MIC (Aspergillus fumigatus [5]) was 2 µg/mL, the MIC (Aspergillus flavus) was 4 µg/mL and the MIC (Aspergillus fumigatus [6]) was 2 µg/mL.

Work on CCC(C)n1ncn(-c2ccc(N3CCN(c4ccc(OCC5COC(Cn6cncn6)(c6ccc(Cl)cc6Cl)O5)cc4)CC3)cc2)c1=O (centres undefined) [ITRACONAZOLE] yielded an MIC (Candida albicans [1]) of 0.125 µg/mL (≈ 0.177 µM), an MIC (Candida albicans [2]) of 0.031 µg/mL (≈ 0.0439 µM) and an MIC (Candida albicans [3]) of 0.25 µg/mL (≈ 0.354 µM). It also gave an MIC (Candida albicans [4]) of 1 µg/mL (≈ 1.42 µM), an MIC (Candida parapsilosis) of 0.125 µg/mL (≈ 0.177 µM) and an MIC (Nakaseomyces glabratus) of 1 µg/mL (≈ 1.42 µM). The MIC (Pichia kudriavzevii) was 0.5 µg/mL (≈ 0.709 µM), the MIC (Candida tropicalis) was 0.5 µg/mL (≈ 0.709 µM) and the MIC (Cryptococcus neoformans) was 0.25 µg/mL (≈ 0.354 µM). For the same molecule, the MIC (Aspergillus fumigatus [5]) was 0.25 µg/mL (≈ 0.354 µM), the MIC (Aspergillus flavus) was 0.5 µg/mL (≈ 0.709 µM) and the MIC (Aspergillus fumigatus [6]) was 0.25 µg/mL (≈ 0.354 µM).

In the case of C[C@@H](S[C@H]1CO[C@H](/C=C/c2ccc(C(F)(F)F)cc2)OC1)[C@](O)(Cn1cncn1)c1ccc(F)cc1F, the MIC (Candida albicans [1]) is reported as 0.063 µg/mL (≈ 0.116 µM), the MIC (Candida albicans [2]) is reported as 0.016 µg/mL (≈ 0.0295 µM) and the MIC (Candida albicans [3]) is reported as 0.125 µg/mL (≈ 0.231 µM). For the same molecule, the MIC (Candida albicans [4]) was 2 µg/mL (≈ 3.69 µM), the MIC (Candida parapsilosis) was 0.031 µg/mL (≈ 0.0572 µM) and the MIC (Nakaseomyces glabratus) was 1 µg/mL (≈ 1.85 µM). For the same molecule, the MIC (Pichia kudriavzevii) was 0.25 µg/mL (≈ 0.462 µM), the MIC (Candida tropicalis) was 0.031 µg/mL (≈ 0.0572 µM) and the MIC (Cryptococcus neoformans) was 0.016 µg/mL (≈ 0.0295 µM). For the same molecule, the MIC (Aspergillus fumigatus [5]) was 0.25 µg/mL (≈ 0.462 µM), the MIC (Aspergillus flavus) was 1 µg/mL (≈ 1.85 µM) and the MIC (Aspergillus fumigatus [6]) was 0.25 µg/mL (≈ 0.462 µM).

Molecule C[C@@H](S[C@H]1CO[C@H](/C=C/C=C/c2ccc(C(F)(F)F)cc2)OC1)[C@](O)(Cn1cncn1)c1ccc(F)cc1F.O=C(O)C(=O)O has an MIC (Candida albicans [1]) of 0.125 µg/mL, an MIC (Candida albicans [2]) of 0.016 µg/mL and an MIC (Candida albicans [3]) of 0.125 µg/mL. For the same molecule, the MIC (Candida albicans [4]) was 1 µg/mL, the MIC (Candida parapsilosis) was 0.063 µg/mL and the MIC (Nakaseomyces glabratus) was 1 µg/mL. The MIC (Pichia kudriavzevii) was 0.25 µg/mL, the MIC (Candida tropicalis) was 0.125 µg/mL and the MIC (Cryptococcus neoformans) was 0.016 µg/mL. For the same molecule, the MIC (Aspergillus fumigatus [5]) was 0.25 µg/mL, the MIC (Aspergillus flavus) was 0.5 µg/mL and the MIC (Aspergillus fumigatus [6]) was 0.25 µg/mL.

In the case of OC(Cn1cncn1)(Cn1cncn1)c1ccc(F)cc1F [FLUCONAZOLE], the MIC (Candida albicans [1]) is reported as 0.5 µg/mL (≈ 1.63 µM), the MIC (Candida albicans [2]) is reported as 0.25 µg/mL (≈ 0.816 µM) and the MIC (Candida albicans [3]) is reported as > 4 µg/mL. The MIC (Candida albicans [4]) was > 4 µg/mL, the MIC (Candida parapsilosis) was 0.5 µg/mL (≈ 1.63 µM) and the MIC (Nakaseomyces glabratus) was > 4 µg/mL. For the same molecule, the MIC (Pichia kudriavzevii) was > 4 µg/mL, the MIC (Candida tropicalis) was 2 µg/mL (≈ 6.53 µM) and the MIC (Cryptococcus neoformans) was > 4 µg/mL. The MIC (Aspergillus fumigatus [5]) was > 4 µg/mL, the Activity (Candida albicans [7]) was 60% and the MIC (Aspergillus flavus) was > 4 µg/mL. The MIC (Aspergillus fumigatus [6]) was > 4 µg/mL.

C[C@@H](C[C@H]1CO[C@H](/C=C/C=C/c2ccc(C(F)(F)F)cc2)OC1)[C@](O)(Cn1cncn1)c1ccc(F)cc1F.O=C(O)C(=O)O was tested, and the MIC (Candida albicans [1]) was 0.016 µg/mL, the MIC (Candida albicans [2]) was ≤ 0.008 µg/mL and the MIC (Candida albicans [3]) was 0.016 µg/mL. The MIC (Candida albicans [4]) was 0.5 µg/mL, the MIC (Candida parapsilosis) was 0.031 µg/mL and the MIC (Nakaseomyces glabratus) was 1 µg/mL. For the same molecule, the MIC (Pichia kudriavzevii) was 0.063 µg/mL, the MIC (Candida tropicalis) was 0.125 µg/mL and the MIC (Cryptococcus neoformans) was 0.016 µg/mL. The MIC (Aspergillus fumigatus [5]) was 0.125 µg/mL, the Survival (Candida albicans [8]) was 21 days and the Survival (Candida albicans [9]) was 21 days. The Activity (Mus musculus) was “Non-toxic”, the MIC (Aspergillus flavus) was 0.5 µg/mL and the MIC (Aspergillus fumigatus [6]) was 0.125 µg/mL.

C[C@@H](C[C@H]1CO[C@H](/C=C/C=C/C=C/c2ccc(C(F)(F)F)cc2)OC1)[C@](O)(Cn1cncn1)c1ccc(F)cc1F.O=C(O)C(=O)O was tested, and the MIC (Candida albicans [1]) was 0.125 µg/mL, the MIC (Candida albicans [2]) was 0.031 µg/mL and the MIC (Candida albicans [3]) was 0.125 µg/mL. The MIC (Candida albicans [4]) was 0.5 µg/mL, the MIC (Candida parapsilosis) was 0.125 µg/mL and the MIC (Nakaseomyces glabratus) was 2 µg/mL. The MIC (Pichia kudriavzevii) was 0.25 µg/mL, the MIC (Candida tropicalis) was 0.25 µg/mL and the MIC (Cryptococcus neoformans) was 0.125 µg/mL. For the same molecule, the MIC (Aspergillus fumigatus [5]) was 0.5 µg/mL, the MIC (Aspergillus flavus) was 1 µg/mL and the MIC (Aspergillus fumigatus [6]) was 0.5 µg/mL.

For C[C@@H](S[C@H]1CO[C@H](c2ccc(C(F)(F)F)cc2)OC1)[C@](O)(Cn1cncn1)c1ccc(F)cc1F, the MIC (Candida albicans [1]) was 0.016 µg/mL (≈ 0.031 µM), the MIC (Candida albicans [2]) was ≤ 0.008 µg/mL and the MIC (Candida albicans [3]) was 0.063 µg/mL (≈ 0.122 µM). It also gave an MIC (Candida albicans [4]) of 1 µg/mL (≈ 1.94 µM), an MIC (Candida parapsilosis) of 0.031 µg/mL (≈ 0.0601 µM) and an MIC (Nakaseomyces glabratus) of 1 µg/mL (≈ 1.94 µM). For the same molecule, the MIC (Pichia kudriavzevii) was 0.25 µg/mL (≈ 0.485 µM), the MIC (Candida tropicalis) was 0.5 µg/mL (≈ 0.97 µM) and the MIC (Cryptococcus neoformans) was 0.031 µg/mL (≈ 0.0601 µM). It also gave an MIC (Aspergillus fumigatus [5]) of 1 µg/mL (≈ 1.94 µM), an MIC (Aspergillus flavus) of 2 µg/mL (≈ 3.88 µM) and an MIC (Aspergillus fumigatus [6]) of 1 µg/mL (≈ 1.94 µM).

For C[C@@H](C[C@H]1CO[C@H](/C=C/c2ccc(C(F)(F)F)cc2)OC1)[C@](O)(Cn1cncn1)c1ccc(F)cc1F.O=C(O)C(=O)O, the MIC (Candida albicans [1]) was 0.031 µg/mL, the MIC (Candida albicans [2]) was ≤ 0.008 µg/mL and the MIC (Candida albicans [3]) was 0.016 µg/mL. For the same molecule, the MIC (Candida albicans [4]) was 1 µg/mL, the MIC (Candida parapsilosis) was 0.031 µg/mL and the MIC (Nakaseomyces glabratus) was 1 µg/mL. It also gave an MIC (Pichia kudriavzevii) of 0.063 µg/mL, an MIC (Candida tropicalis) of 0.125 µg/mL and an MIC (Cryptococcus neoformans) of 0.016 µg/mL. The MIC (Aspergillus fumigatus [5]) was 0.25 µg/mL, the MIC (Aspergillus flavus) was 0.5 µg/mL and the MIC (Aspergillus fumigatus [6]) was 0.25 µg/mL.

C[C@@H](C[C@H]1CO[C@H](c2ccc(C(F)(F)F)cc2)OC1)[C@](O)(Cn1cncn1)c1ccc(F)cc1F.O=C(O)C(=O)O was tested, and the MIC (Candida albicans [1]) was 0.016 µg/mL, the MIC (Candida albicans [2]) was ≤ 0.008 µg/mL and the MIC (Candida albicans [3]) was 0.016 µg/mL. The MIC (Candida albicans [4]) was 0.5 µg/mL, the MIC (Candida parapsilosis) was 0.016 µg/mL and the MIC (Nakaseomyces glabratus) was 1 µg/mL. For the same molecule, the MIC (Pichia kudriavzevii) was 0.125 µg/mL, the MIC (Candida tropicalis) was 0.125 µg/mL and the MIC (Cryptococcus neoformans) was 0.031 µg/mL. The MIC (Aspergillus fumigatus [5]) was 0.25 µg/mL, the MIC (Aspergillus flavus) was 1 µg/mL and the MIC (Aspergillus fumigatus [6]) was 0.25 µg/mL.

From ChEMBL document CHEMBL1141003, “Carbon analogs of antifungal dioxane-triazole derivatives: synthesis and in vitro activities” (Bioorg Med Chem Lett, 2008)
